Measured values reported in ChEMBL document CHEMBL4190223, “Natural Products Discovered in a High-Throughput Screen Identified as Inhibitors of RGS17 and as Cytostatic and Cytotoxic Agents for Lung and Prostate Cancer Cell Lines” (J Nat Prod, 2017).
Active and inactive are the calls of the source. The calls are words filed in the database; no cut-off is given here.

Columns and labels:
[1] = molecular target: T1, Regulator of G-protein signaling 17 (Homo sapiens, UniProt Q9UGC6); assay: Inhibition of RGS17 (unknown origin) GAP activity in presence of GTP by malachite green dye based assay
T1 sequence (Q9UGC6 whole entry): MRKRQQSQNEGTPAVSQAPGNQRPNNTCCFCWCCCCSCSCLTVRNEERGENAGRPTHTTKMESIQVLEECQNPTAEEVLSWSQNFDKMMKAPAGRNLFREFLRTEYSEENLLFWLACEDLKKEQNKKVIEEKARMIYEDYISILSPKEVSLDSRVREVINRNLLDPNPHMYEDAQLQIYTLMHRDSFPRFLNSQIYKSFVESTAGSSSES

[2] = molecular target: Guanine nucleotide-binding protein G(o) subunit alpha (Homo sapiens) (UniProt P09471); assay: Binding affinity to Galphao (unknown origin) assessed as change in melting temperature by differential scanning fluorimetry
Chain of Guanine nucleotide-binding protein G(o) subunit alpha (Homo sapiens) (P09471 2-354 limits assumed): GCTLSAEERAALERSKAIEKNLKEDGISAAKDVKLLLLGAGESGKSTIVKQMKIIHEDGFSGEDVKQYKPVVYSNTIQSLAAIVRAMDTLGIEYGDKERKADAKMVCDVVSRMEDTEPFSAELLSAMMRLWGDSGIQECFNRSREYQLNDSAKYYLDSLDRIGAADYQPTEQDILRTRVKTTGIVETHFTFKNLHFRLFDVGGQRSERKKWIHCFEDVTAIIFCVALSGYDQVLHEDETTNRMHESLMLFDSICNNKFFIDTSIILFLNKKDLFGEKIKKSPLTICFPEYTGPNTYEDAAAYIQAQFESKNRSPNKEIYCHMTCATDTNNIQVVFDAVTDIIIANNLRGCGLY

HEK293 [3] = assay: Induction of morphological changes in HEK293 cells assessed as cell shrinkage at 100 uM measured over 30 mins; type: cell-based; conditions: human, hek293, 0.5 h
HEK293 [4] = assay: Inhibition of Galphao interaction with GFP-fused RGS17 (unknown origin) deltaN mutant expressed in HEK293 cells assessed as disruption of RGS17 localization at cell membranes at 100 uM up to 30 mins by confocal microscopic analysis; type: cell-based; conditions: Homo sapiens
How it was run: (§1)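 HEK293T cells plated at 25 000 per well on poly-D-lysine glass and kept overnight at 37 °C, 5% CO2. Next day cotransfected with hGαo (pcDNA3.1) and GFP-RGS17 N (Lipofectamine 2000). After 24 h, cells moved to serum-free, phenol-red-free DMEM and given compound (final 0.07–0.8% DMSO). Live confocal imaging; ImageJ cross-sectional intensity analysis, each T=final image normalised to the T=0 maximum.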

HEK293 [5] = assay: Inhibition of Galphao interaction with GFP-fused RGS17 (unknown origin) deltaN mutant expressed in HEK293 cells assessed as increase in RGS17 deltaN mutant localization at cytoplasm at 100 uM up to 30 mins by confocal microscopic analysis; type: cell-based; conditions: Homo sapiens; how it was run: as §1
[6] = molecular target: T2, Regulator of G-protein signaling 17 (Homo sapiens) (UniProt Q9UGC6); assay: Inhibition of RGS17 (unknown origin)-mediated CREB phosphorylation
T2 sequence (whole entry): T1 sequence (Q9UGC6 whole entry)

A549 [7] = assay: Growth inhibition of human A549 cells measured every 2 hrs over 6 days by live cell imaging based method; type: functional
How it was run: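 A549 cells harvested by trypsin, plated at 1000 cells/well in 24-well plates, left overnight to attach, then treated in triplicate with compound or matched DMSO (≤0.2% final). Confluence imaged live every 2 h over 6 days. Change in confluence relative to DMSO plotted against concentration. IC50 taken from a linear regression of each curve at 0.5 relative growth.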

[8] = molecular target: T2, Regulator of G-protein signaling 17 (Homo sapiens); assay: Binding affinity to RGS17 (unknown origin) assessed as change in chemical shift perturbations by NMR spectroscopic analysis
HEK293 [9] = assay: Induction of morphological changes in HEK293 cells assessed as plasma membrane blebbing at 100 uM; type: cell-based; conditions: human, hek293, 100 µM
RWPE-1 = assay: Growth inhibition of human RWPE1 cells at 31.6 to 56.2 uM after 1 hr by sulforhodamine B assay; type: cell-based; conditions: rwpe-1, 1 h
[10] = molecular target: T2, Regulator of G-protein signaling 17 (Homo sapiens); assay: Binding affinity to RGS17 (unknown origin) assessed as molecular weight of covalent adduct at 100 uM after 72 hrs by ESI-MS analysis (reference value: 16232 Da)
How it was run: (§2)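 RGS17 N (1ZV4 construct, 20 μM) in 25 mM HEPES, 100 mM NaCl, 5% DMSO, pH 8, incubated with or without 100 μM compound at 4 °C for 72 h. Then dialysed twice against 25 mM NH4HCO3 at 4 °C for 24 h to strip noncovalent ligand, followed by ESI-TOF mass analysis for adducted species.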

[11] = Solubility of the compound in aqueous buffer solution; type: physicochemical
HEK293 [12] = assay: Induction of morphological changes in HEK293 cells assessed as cell shrinkage at 100 uM; type: cell-based; conditions: human, hek293, 100 µM
HEK293 [13] = assay: Inhibition of Galphao interaction with GFP-fused RGS17 (unknown origin) deltaN mutant expressed in HEK293 cells assessed as increase in RGS17 deltaN mutant localization at cytoplasm at 10 uM up to 20 mins by confocal microscopic analysis; type: cell-based; conditions: Homo sapiens
How it was run: (§3)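 HEK293T cells plated at 25 000/well on poly-D-lysine glass-bottom wells and co-transfected (Lipofectamine 2000) with hGαo and N-terminal GFP-fused RGS17 ΔN. After 24 h, switched to serum-free, phenol-red-free DMEM and compound added (0.07–0.8% DMSO final). Imaged by confocal microscopy; cross-sectional fluorescence profiles at T=0 and T=final, each pair normalised to the highest T=0 intensity.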

PC-3 [14] = assay: Growth inhibition of E-cadherin expressing human PC3 cells after 1 hr by sulforhodamine B assay; type: functional, cell-based
[15] = molecular target: T2, Regulator of G-protein signaling 17 (Homo sapiens); assay: Binding affinity to RGS17 (unknown origin) assessed as change in melting temperature by differential scanning fluorimetry
HEK293 [16] = assay: Inhibition of Galphao interaction with GFP-fused RGS17 (unknown origin) deltaN mutant expressed in HEK293 cells assessed as increase in RGS17 deltaN mutant localization at cytoplasm at 10 uM up to 5 mins by confocal microscopic analysis; type: cell-based; conditions: Homo sapiens; how it was run: as §3
[17] = molecular target: Regulator of G-protein signaling 17 (Homo sapiens, UniProt Q9UGC6, C117A); assay: Inhibition of RGS17 (unknown origin) C117A mutant interaction with biotinylated Galphao after 30 mins in presence of AMF and GDP by AlphaScreen assay
Chain of Regulator of G-protein signaling 17 (Homo sapiens, UniProt Q9UGC6, C117A) (Q9UGC6 whole entry C117A): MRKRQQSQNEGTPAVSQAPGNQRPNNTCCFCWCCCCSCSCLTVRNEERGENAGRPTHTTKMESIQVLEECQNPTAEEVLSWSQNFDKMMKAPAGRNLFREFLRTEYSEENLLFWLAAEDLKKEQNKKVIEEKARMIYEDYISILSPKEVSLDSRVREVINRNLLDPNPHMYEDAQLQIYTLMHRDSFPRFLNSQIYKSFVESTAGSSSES
How it was run: (§4)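 AlphaScreen assay: RGS17 (WT or C117A) on anti-GST beads, 10 nM final, preincubated 30 min with compound (half-log series, 100 μM to 1 nM final). Gαo-biotin on streptavidin beads then added with AMF and GDP, 10 nM final. Negative controls lacked AMF. Data n = 3, run at least in duplicate.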

PC-3 [18] = assay: Growth inhibition of E-cadherin expressing human PC3 cells transfected with RGS17 at 31.6 to 56.2 uM after 1 hr by sulforhodamine B assay; type: functional, cell-based
[19] = molecular target: T1, Regulator of G-protein signaling 17; assay: (§5) Inhibition of wild type GST-tagged RGS17 (unknown origin) interaction with biotinylated Galphao after 30 mins in presence of AMF and GDP by AlphaScreen assay; how it was run: as §4
[20] = molecular target: T2, Regulator of G-protein signaling 17 (Homo sapiens); assay: as §5; how it was run: as §4
Homo sapiens = species: Homo sapiens; assay: Growth inhibition of human TEM4-18 cells after 1 hr by sulforhodamine B assay; type: functional
[21] = molecular target: T2, Regulator of G-protein signaling 17 (Homo sapiens); assay: Binding affinity to RGS17 (unknown origin) assessed as covalent adduct formation at 100 uM after 72 hrs by ESI-MS analysis; how it was run: as §2
[22] = Thiol reactivity of the compound assessed as cysteine adduct formation at 100 uM after 4 hrs in presence of N-Acetylcysteine by Ellman's method; type: physicochemical
How it was run: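 Ellman assay: N-acetylcysteine (100 μM) incubated with compound (100 μM, 1:1) for 4 h at 37 °C. DTNB (1 mM) then added and absorbance read at 412 nm against N-acetylcysteine alone; N-ethylmaleimide as thiol-reactive control; n = 3.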

HEK293 [23] = assay: Inhibition of Galpha0 interaction with GFP-fused RGS17 (unknown origin) deltaN mutant expressed in HEK293 cells assessed as increase in RGS17 deltaN mutant localization at cytoplasm at 100 uM up to 5 mins by confocal microscopic analysis; type: cell-based; conditions: Homo sapiens; how it was run: as §3
HEK293 [24] = assay: Inhibition of Galphao interaction with GFP-fused RGS17 (unknown origin) deltaN mutant expressed in HEK293 cells assessed as increase in RGS17 deltaN mutant localization at cytoplasm at 10 uM up to 30 mins by confocal microscopic analysis; type: cell-based; conditions: Homo sapiens; how it was run: as §1
[25] = molecular target: T2, Regulator of G-protein signaling 17 (Homo sapiens); assay: Inhibition of Galphao interaction with GFP-fused full length RGS17 (unknown origin) expressed in HEK293 cells assessed as disruption of RGS17 localization at cell membranes at 100 uM after 10 mins by confocal microscopic analysis; type: cell-based
How it was run: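 HEK293T cells co-transfected with hGαo and N-terminal GFP-fused full-length RGS17, then treated with 100 μM compound in serum-free, phenol-red-free DMEM. RGS17 membrane localisation followed by confocal imaging at 0 and 10 min.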

HEK293 [26] = assay: Inhibition of Galphao interaction with GFP-fused RGS17 (unknown origin) deltaN mutant expressed in HEK293 cells assessed as increase in RGS17 deltaN mutant localization at cytoplasm at 100 uM up to 20 mins by confocal microscopic analysis; type: cell-based; conditions: Homo sapiens; how it was run: as §1
A549 [27] = assay: Growth inhibition of human A549 cells up to 1 uM measured every 2 hrs over 6 days by live cell imaging based method; type: functional
How it was run: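 A549 cells trypsinised, counted and seeded at 1000 per well in 24-well plates, then allowed to attach overnight. Treated in triplicate up to 1 μM compound (≤0.2% DMSO, matched DMSO control). Confluence imaged every 2 h for 6 days by live-cell imaging. Confluence change relative to DMSO plotted against concentration; IC50 from linear regression at 0.5 relative growth.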

SMILES	IC50 [1]	inhibition [6]	IC50 (A549 [7])	Activity [8]	Activity (HEK293 [9])	growth inhibition (GI) (RWPE-1)	Activity [10]	Activity (HEK293 [12])	growth inhibition (GI) (PC-3 [14])	Activity [15]	inhibition (HEK293 [16])	IC50 [17]	growth inhibition (GI) (PC-3 [18])	IC50 [19]	inhibition [20]	growth inhibition (GI) (Homo sapiens)	Activity [21]	Activity [22]	inhibition (HEK293 [23])	inhibition (HEK293 [24])	further results
CC(C)=CCC[C@]1(C)C=Cc2c(O)c3c(c(CC=C(C)C)c2O1)O[C@]12C(=C[C@@H]4C[C@H]1C(C)(C)O[C@@]2(C/C=C(/C)C(=O)O)C4=O)C3=O [GAMBOGIC ACID]	10 µM																				Activity [2]: Active
Cc1ccc(-n2sc(=O)n(Cc3ccc(F)cc3)c2=O)cc1																					Activity (HEK293 [3]): Toxic; inhibition (HEK293 [4]): inactive; inhibition (HEK293 [5]): inactive
CC1=C(O)C(=O)C=C2C1=CC=C1[C@@]2(C)CC[C@@]2(C)[C@@H]3C[C@](C)(C(=O)O)CC[C@]3(C)CC[C@]12C [CELASTROL]		inactive	0.69 µM	inactive	Non-Toxic	Toxic	16200 Da	Non-Toxic	Dose-dependent effect	inactive	Active	> 100 µM	inactive	10.5 µM	Dose-dependent effect	Dose-dependent effect	Active	Not Active	Active		solubility [11]: Insoluble; inhibition (HEK293 [13]): Active
C[n+]1cc2c3c(ccc2c2ccc4cc5c(cc4c21)OCO5)OCO3 [SANGUINARIUM]	12 µM	inactive	0.61 µM	inactive	Non-Toxic	Toxic	16200 Da	Non-Toxic	Dose-dependent effect	inactive	Active	> 100 µM	inactive	72.8 µM	Dose-dependent effect	Dose-dependent effect	inactive	Active	Active	Active	inhibition [25]: inactive
O=c1c(-c2cc(O)c(O)c(O)c2)coc2cc(O)c(O)c(O)c12 [IRIGENOL]	35 µM			inactive	Non-Toxic		16200 Da	Non-Toxic		inactive		81.8 µM		47.2 µM	Dose-dependent effect		inactive	Active		Active	inhibition (HEK293 [26]): Active; growth inhibition (GI) (A549 [27]): inactive
